Test results published in the M2OR odorant receptor database.

Columns and labels:
Settings in all cases: stereoisomer not certain
[1] = biological target: T1, UniProt Q8VF52
T1 sequence (whole entry): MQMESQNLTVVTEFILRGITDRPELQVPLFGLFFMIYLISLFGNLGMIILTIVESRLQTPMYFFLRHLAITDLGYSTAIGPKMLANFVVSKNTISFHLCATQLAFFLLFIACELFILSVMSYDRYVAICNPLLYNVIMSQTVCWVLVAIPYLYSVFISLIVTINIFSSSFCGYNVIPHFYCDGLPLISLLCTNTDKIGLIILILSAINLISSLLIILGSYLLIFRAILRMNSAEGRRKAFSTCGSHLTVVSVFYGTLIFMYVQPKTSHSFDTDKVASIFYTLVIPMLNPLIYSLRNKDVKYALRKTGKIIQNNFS
Summary of the method: (§1)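 Assay methods differ from source to source, frequently being transient luciferase assays in mammalian cell lines. For each receptor–molecule pair, the label responsive (active) applies when the original authors judged the measured signal statistically different from baseline, and non-responsive (inactive) applies otherwise.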

[2] = biological target: T2, UniProt Q8VFM8
T2 sequence (whole entry): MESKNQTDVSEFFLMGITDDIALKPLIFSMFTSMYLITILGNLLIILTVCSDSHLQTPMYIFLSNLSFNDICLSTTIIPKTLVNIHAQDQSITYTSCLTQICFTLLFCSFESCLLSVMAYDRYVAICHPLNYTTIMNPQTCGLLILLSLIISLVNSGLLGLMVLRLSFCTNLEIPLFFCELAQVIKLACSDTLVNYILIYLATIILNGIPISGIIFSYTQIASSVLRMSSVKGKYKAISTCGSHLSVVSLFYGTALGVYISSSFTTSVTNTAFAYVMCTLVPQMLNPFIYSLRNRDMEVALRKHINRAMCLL
Summary of the method: as §1

[3] = biological target: T3, UniProt Q8VFP5
T3 sequence (whole entry): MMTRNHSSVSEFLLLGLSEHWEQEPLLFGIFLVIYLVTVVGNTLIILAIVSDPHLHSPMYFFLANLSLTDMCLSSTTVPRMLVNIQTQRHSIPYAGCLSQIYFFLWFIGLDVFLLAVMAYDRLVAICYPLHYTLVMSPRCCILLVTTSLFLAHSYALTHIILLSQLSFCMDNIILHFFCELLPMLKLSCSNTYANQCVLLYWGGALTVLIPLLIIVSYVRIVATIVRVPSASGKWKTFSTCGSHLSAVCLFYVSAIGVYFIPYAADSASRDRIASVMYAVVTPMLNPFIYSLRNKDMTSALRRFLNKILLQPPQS
Summary of the method: as §1

[4] = biological target: T4, UniProt Q8VG01
T4 sequence (whole entry): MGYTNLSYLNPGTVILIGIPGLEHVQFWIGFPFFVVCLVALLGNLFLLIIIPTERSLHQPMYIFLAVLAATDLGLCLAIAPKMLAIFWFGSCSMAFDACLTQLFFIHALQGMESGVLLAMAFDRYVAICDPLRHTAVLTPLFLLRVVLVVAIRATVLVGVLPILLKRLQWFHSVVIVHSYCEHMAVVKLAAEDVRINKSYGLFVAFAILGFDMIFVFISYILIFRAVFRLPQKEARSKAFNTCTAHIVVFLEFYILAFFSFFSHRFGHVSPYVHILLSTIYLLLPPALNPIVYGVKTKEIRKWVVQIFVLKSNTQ
Summary of the method: as §1

[5] = biological target: T5, UniProt Q8VG27
T5 sequence (whole entry): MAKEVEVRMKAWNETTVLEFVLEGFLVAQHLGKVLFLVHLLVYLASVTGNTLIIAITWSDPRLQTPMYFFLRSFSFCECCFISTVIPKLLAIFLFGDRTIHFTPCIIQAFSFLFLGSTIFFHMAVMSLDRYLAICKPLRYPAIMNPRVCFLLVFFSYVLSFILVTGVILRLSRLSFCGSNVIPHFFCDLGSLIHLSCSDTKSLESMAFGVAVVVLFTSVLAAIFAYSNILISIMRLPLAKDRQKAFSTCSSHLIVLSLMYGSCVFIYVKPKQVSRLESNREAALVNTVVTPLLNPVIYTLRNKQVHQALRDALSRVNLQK
Summary of the method: as §1

[6] = biological target: T6, UniProt Q8VFG6
T6 sequence (whole entry): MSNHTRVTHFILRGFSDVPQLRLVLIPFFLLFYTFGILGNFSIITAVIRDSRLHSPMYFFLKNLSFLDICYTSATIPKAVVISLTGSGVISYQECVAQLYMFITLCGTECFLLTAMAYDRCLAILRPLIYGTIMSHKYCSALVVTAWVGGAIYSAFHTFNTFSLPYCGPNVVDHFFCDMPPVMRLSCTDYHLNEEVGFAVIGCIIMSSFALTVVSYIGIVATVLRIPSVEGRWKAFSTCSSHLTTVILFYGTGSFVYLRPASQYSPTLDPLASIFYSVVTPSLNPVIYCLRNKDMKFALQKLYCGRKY
Summary of the method: as §1

[7] = biological target: T7, UniProt Q8VFZ6
T7 sequence (whole entry): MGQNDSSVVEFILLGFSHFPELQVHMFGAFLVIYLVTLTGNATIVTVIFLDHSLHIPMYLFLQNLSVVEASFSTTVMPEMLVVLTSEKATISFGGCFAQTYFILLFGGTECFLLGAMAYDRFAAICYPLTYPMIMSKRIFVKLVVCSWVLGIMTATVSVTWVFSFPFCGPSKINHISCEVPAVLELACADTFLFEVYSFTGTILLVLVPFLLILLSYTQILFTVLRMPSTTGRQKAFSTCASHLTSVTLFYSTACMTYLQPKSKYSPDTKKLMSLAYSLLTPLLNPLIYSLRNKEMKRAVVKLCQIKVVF
Summary of the method: as §1

[8] = biological target: T8, UniProt Q8VG22
T8 sequence (whole entry): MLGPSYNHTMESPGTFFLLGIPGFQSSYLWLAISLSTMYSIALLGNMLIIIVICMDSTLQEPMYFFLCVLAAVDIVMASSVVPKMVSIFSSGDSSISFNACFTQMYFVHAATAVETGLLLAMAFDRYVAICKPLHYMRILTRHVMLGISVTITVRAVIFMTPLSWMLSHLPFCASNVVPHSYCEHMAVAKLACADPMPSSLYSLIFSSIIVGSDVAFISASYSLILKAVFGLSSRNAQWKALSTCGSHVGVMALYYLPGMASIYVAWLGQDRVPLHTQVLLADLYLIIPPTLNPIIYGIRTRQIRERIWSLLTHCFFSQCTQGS
Summary of the method: as §1

[9] = biological target: T9, UniProt Q8VG49
T9 sequence (whole entry): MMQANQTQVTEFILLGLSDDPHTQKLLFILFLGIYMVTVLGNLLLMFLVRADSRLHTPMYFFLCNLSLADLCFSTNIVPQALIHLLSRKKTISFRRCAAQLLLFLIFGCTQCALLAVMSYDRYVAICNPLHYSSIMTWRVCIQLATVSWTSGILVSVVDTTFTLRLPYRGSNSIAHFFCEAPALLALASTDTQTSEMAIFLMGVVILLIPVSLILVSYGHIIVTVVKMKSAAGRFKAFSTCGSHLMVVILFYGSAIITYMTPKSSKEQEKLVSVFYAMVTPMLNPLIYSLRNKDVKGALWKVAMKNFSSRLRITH
Summary of the method: as §1

[10] = biological target: UniProt Q8VG28
UniProt Q8VG28, sequence (Q8VG28 as listed by the source): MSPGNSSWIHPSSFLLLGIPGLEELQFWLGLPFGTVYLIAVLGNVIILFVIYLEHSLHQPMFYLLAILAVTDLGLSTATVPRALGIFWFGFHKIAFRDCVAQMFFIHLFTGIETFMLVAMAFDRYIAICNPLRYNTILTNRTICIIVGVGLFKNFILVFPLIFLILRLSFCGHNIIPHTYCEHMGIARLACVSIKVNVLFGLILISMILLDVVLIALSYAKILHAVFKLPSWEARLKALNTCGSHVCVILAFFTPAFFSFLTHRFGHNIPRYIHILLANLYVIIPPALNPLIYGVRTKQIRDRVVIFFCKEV
Summary of the method: as §1

SMILES	odorant receptor agonist call [1]	odorant receptor agonist call [2]	odorant receptor agonist call [3]	odorant receptor agonist call [4]	odorant receptor agonist call [5]	odorant receptor agonist call [6]	odorant receptor agonist call [7]	odorant receptor agonist call [8]	odorant receptor agonist call [9]	odorant receptor agonist call [10]
O=Cc1ccccc1	inactive	inactive	inactive	inactive	inactive	–	–	–	–	–
CCCCC(Br)C(=O)O (stereo unspecified)	inactive	inactive	inactive	inactive	inactive	–	–	–	–	–
CCC1CCC(=O)O1 (stereo unspecified)	inactive	–	–	inactive	–	inactive	inactive	inactive	inactive	–
O=c1cc(O)c2ccccc2o1	inactive	inactive	inactive	inactive	inactive	inactive	inactive	active	inactive	–
CSSC	inactive	inactive	inactive	inactive	inactive	–	–	–	–	–
O=CC=Cc1ccccc1	inactive	inactive	inactive	inactive	inactive	–	–	–	–	–
Cc1ccc(OC(=O)Cc2ccccc2)cc1	inactive	inactive	inactive	inactive	inactive	–	–	–	–	–
Oc1ccccc1Br	inactive	inactive	inactive	inactive	inactive	–	–	–	–	–
O=Cc1ccc2c(c1)OCO2	inactive	inactive	inactive	inactive	inactive	–	–	–	–	–
OCc1ccc2c(c1)OCO2	inactive	inactive	inactive	inactive	inactive	–	–	–	–	–
C=C(C)C1CC=C(C=O)CC1 (stereo unspecified)	inactive	inactive	inactive	inactive	inactive	–	–	–	–	–
COc1ccc(C=O)cc1	inactive	inactive	inactive	inactive	inactive	–	–	–	–	–
C=CCc1ccccc1	inactive	–	–	inactive	–	inactive	inactive	inactive	inactive	–
CC(C=O)Cc1ccc2c(c1)OCO2 (stereo unspecified)	inactive	inactive	inactive	inactive	inactive	–	–	–	–	–
O=C(O)CCCCCCCBr	–	–	–	–	–	–	–	–	–	active
CCCCCCC(Br)C(=O)O (stereo unspecified)	inactive	inactive	inactive	active	inactive	–	–	–	–	–
C=CCOC(=O)Cc1ccccc1	inactive	inactive	inactive	inactive	inactive	active	active	inactive	inactive	–
